SENP7 block: SENP7 protease inhibitors, primary screen, biochemical, luminescence, uHTS; Sentrin-specific protease 7 (Homo sapiens), Q9BQF6; AID 434973, 2010; recombinant SENP7, Z-RLRGG-aminoluciferin luminescence, 40 min; inhibition, % at 5 µM; actives 1.5% (n = 330,000);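 active means inhibition above about 50% at the single test dose, limit read from the data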;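 further: plate controls were DMSO with enzyme for no effect and no enzyme buffer wells for full effect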
SENP6 inh: SENP6 protease inhibitors, primary screen, biochemical, luminescence, uHTS | Recombinant SENP6 catalytic domain, aminoluciferin luminescence | inhibition, % at 10 µM | actives 1.8% (n = 330,000) | AID 2599, 2010;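 active means inhibition above about 50% at the single tested dose, limit read from the data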;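 further: plate controls were DMSO wells with enzyme for no effect and DMSO wells lacking enzyme for full effect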
Platelet DG rel: inhibitors of platelet dense granule secretion, primary screen, cell-based, MLPCN, human platelets. human platelet-rich plasma, SFLLRN dense granule ATP release, luminescence. inhibition, %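 (compounds screened at 7.5 µM in platelet-rich plasma)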. actives 0.22% (n = 300,000);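 active means mean replicate score, as percent of positive control, at or above 50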
SENP8 block-1: human SENP8 protease inhibitors, primary screen, biochemical, fluorescence, Nedd8 protein substrate, uHTS; actives 0.64% (n = 360,000); recombinant SENP8; AID 602440, 2012; inhibition, % at 20 µM; Sentrin-specific protease 8 (Homo sapiens), Q96LD8; in the data active means inhibition mostly above about 40%, no sharp cut-off; inactive means mostly below about 27%
Target sequence (Q96LD8 whole entry, looked up): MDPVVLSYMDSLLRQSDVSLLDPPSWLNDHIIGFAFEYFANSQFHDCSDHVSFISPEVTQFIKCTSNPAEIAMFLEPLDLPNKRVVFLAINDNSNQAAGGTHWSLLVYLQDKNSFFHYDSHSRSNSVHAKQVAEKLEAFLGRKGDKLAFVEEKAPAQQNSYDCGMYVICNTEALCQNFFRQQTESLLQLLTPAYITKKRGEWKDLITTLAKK
SENP8 block-2: SENP8 protease inhibitors, primary screen, biochemical, luminescence; Sentrin-specific protease 8 (Homo sapiens), Q96LD8; purified SENP8, Z-RLRGG-aminoluciferin cleavage; inhibition, % at 10 µM; actives 1.2% (n = 330,000); in the data active means inhibition above about 50%
SENP1 inh: human SENP1 catalytic domain inhibitors, primary screen, biochemical, FRET, uHTS; Sentrin-specific protease 1 (Homo sapiens), Q9P0U3; recombinant SENP1 catalytic domain, CyPet-SUMO1-YPet FRET cleavage; inhibition, % at 10 µM; actives 0.21% (n = 360,000); AID 624204, 2012;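 active means inhibition at least 30% at 10 µM, raw YFP signal under a set limit, fluorescence ratio 0.5 to 1.5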;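 further: 0% = enzyme with DMSO and 100% = no enzyme wells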
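Compound: 10 µM single point, 0.5% DMSO; Test system: hSENP1 catalytic domain, recombinant; Timing: 50 min reaction at room temperature; Technique: FRET, CFP and YFP emission; Control set: no-enzyme wells low, DMSO-plus-enzyme wells high control.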
SENP8 confirm: SENP8 protease inhibitors, retest, confirmation, biochemical, luminescence, single concentration | actives 40% (n = 6,200) | AID 488912, 2010 | Recombinant SENP8, Z-RLRGG-aminoluciferin luminescence, 60 min | shares compounds with SENP7 block | inhibition, % at 12.5 µM;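 active means mean inhibition across replicates above about 50%, limit read from the data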
SENP6 confirm: SENP6 protease inhibitors, confirmation, biochemical, luminescence, single concentration; shares compounds with SENP7 block; recombinant SENP6, Z-RLRGG-aminoluciferin luminescence; inhibition, % at 12.5 µM; actives 58% (n = 6,200); AID 488915, 2010
SENP7 conf: SENP7 protease inhibitors, retest, confirmation, biochemical, luminescence, single concentration | shares compounds with SENP7 block | recombinant SENP7, Z-RLRGG-aminoluciferin luminescence, 40 min | inhibition, % at 12.5 µM | actives 69% (n = 6,200)
Casp3 select: caspase-3 protease inhibitors, confirmation, selectivity assay for SENP inhibitor project, biochemical, single concentration; shares compounds with SENP7 block; actives 60% (n = 6,200); purified caspase-3, Z-DEVD-aminoluciferin luminescence, 60 min; inhibition, % at 12.5 µM;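 active means mean inhibition above about 50%, limit read from the data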;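 further: plate controls were enzyme with DMSO for no effect and wells without caspase-3 for full effect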
Target sequence (P42574 28-227 limits assumed): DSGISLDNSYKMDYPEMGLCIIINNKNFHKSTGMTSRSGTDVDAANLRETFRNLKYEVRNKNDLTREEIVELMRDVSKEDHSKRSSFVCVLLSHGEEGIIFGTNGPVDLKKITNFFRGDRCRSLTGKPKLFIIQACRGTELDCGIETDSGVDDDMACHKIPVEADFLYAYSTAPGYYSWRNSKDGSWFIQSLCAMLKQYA
SENP luc ctr: luminescence interference (SENP counter-screen) | shares compounds with SENP7 block | Pre-incubated SENP8/Z-RLRGG-aminoluciferin, luciferase luminescence interference | inhibition, % at 12.5 µM | actives 39% (n = 6,200) | AID 488919;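 active means mean inhibition above about 50% when retested at one dose, limit read from the data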;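 further: plate controls were DMSO wells with completed reaction for no effect and substrate without enzyme for full effect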
An asterisk follows results filed as active; i = inactive; nt = no result shown. An excerpt weighted towards active compounds, which were near 2.6% of everything screened.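 How the source made its calls, unless noted: active means mean inhibition above about 50% in the one-dose retest (limit read from the data); inactive means the rest.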

SMILES | SENP7 block | SENP6 inh | Platelet DG rel | SENP8 block-1 | SENP8 block-2 | SENP1 inh | SENP8 confirm | SENP6 confirm | SENP7 conf | Casp3 select | SENP luc ctr
CCCCN(C(=O)NC(=O)Nc1ccccc1OC)S(C)(=O)=O | 56* | -2 | 0 | 4 | 3 | 1 | 9 | 7 | 1 | -1 | -8
COC(=O)c1ccc(COc2ccc(/C=N/Nc3cccc(C(=O)O)c3)cc2)cc1 | 2 | 35 | 2 | -3 | 7 | -2 | nt | nt | nt | nt | nt
O=C(O)c1ccc2c(c1)C(=O)N(c1nccs1)C2=O | 2 | 4 | 4 | 8 | -3 | 0 | nt | nt | nt | nt | nt
Oc1cccc(/C=N/N2CCCCC2)c1O | -9 | -14 | 5 | 22 | -17 | 0 | nt | nt | nt | nt | nt
CN(CCCNC(=O)CCC(=O)N1CCOc2ccccc21)Cc1ccccc1 | 2 | -4 | -3 | 13 | -6 | 3 | nt | nt | nt | nt | nt
CC(=O)c1sc(NC(=O)c2cccc(C)c2)nc1C | 63* | 67* | 11 | -13 | 47 | -5 | 43 | 61* | 88* | 78* | 24
CN1CCN(C2CCN(c3cccc(Cl)c3)CC2)CC1CCO (centres undefined) | -3 | 10 | -4 | 4 | 8 | -5 | nt | nt | nt | nt | nt
O=C(c1ccccc1)c1cnc(-c2ccc(Cl)cc2)s1 | 97* | 80* | 3 | 31 | 22 | 2 | 14 | 19 | 7 | 25 | 7
O=C(Nc1ccc(Br)cc1)Nc1ccccc1Cl | 94* | 81* | 2 | 19 | 68* | 2 | -2 | 68* | 90* | 38 | 3
CCOC(=O)N1CCN(C(=O)CCN2C(=O)/C(=C\c3ccccc3OC)SC2=S)CC1 | 7 | -12 | 15 | 22 | -11 | -9 | nt | nt | nt | nt | nt
COc1cccc(NC(=O)c2ccc3c(c2)OCCO3)c1 | 97* | 94* | 52* | 11 | 94* | 1 | 97* | 98* | 102* | 97* | 96*
CCN(CC(=O)Nc1c(F)cccc1F)C(=O)/C=C/c1ccc2c(c1)OCO2 | -4 | -2 | 2 | -196 | -7 | 0 | nt | nt | nt | nt | nt
CCC(C)NC(=O)CN(c1cc(Cl)cc(Cl)c1)S(C)(=O)=O (centres undefined) | -9 | 4 | -5 | 7 | -10 | -3 | nt | nt | nt | nt | nt
CCC(=O)Nc1ccc(-c2nnc(-c3ccccc3)o2)cc1 | 75* | 72* | 1 | i | 38 | 1 | 20 | 17 | 10 | 40 | 4
CC1CCCN(CCCNC(=O)c2coc3nc4ccccc4nc23)C1 (centres undefined) | 51* | 81* | -17 | -403 | 59* | -12 | 73* | 66* | 86* | 89* | 75*
COc1ccc(N=Cc2nc(-c3ccccc3)oc2OC(=O)c2ccccc2)cc1 | 56* | 54* | -2 | 4 | 11 | -36 | 9 | 7 | 8 | 62* | 5
CN[C@H]1C[C@H]2c3[nH]c4ccccc4c3CCN2C(=O)[C@H]1[C@H](C)O | nt | nt | nt | -342 | nt | -88 | nt | nt | nt | nt | nt

Screens from PubChem.
